Laboratory results taken from ChEMBL document CHEMBL2375257, “Synthesis of C- and O-prenylated tetrahydroxystilbenes and O-prenylated cinnamates and their action towards cancer cells” (Eur J Med Chem, 2013).

Test system: K562
Test: Cytotoxicity against human K562 cells assessed as growth inhibition after 72 hrs by MTT assay
Format: functional, cell-based
Details: for IC50: K562, 72 h
Procedure, shortened: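 K562 leukaemia cells exposed to compounds for 72 h at 37 °C in a humidified 5% CO2 incubator, with MTT read-out. IC50 is the concentration inhibiting cell growth by 50%, estimated from two concentrations per compound. Values are the mean of two independent assays, each run in duplicate; coefficients of variation <10%.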

| SMILES | growth inhibition (GI) | IC50 |
| --- | --- | --- |
| COc1ccc(/C=C/c2cc(O)cc(OCC=C(C)C)c2)cc1O | Dose-dependent effect | 46.8 µM |
| COc1cc(CCc2cc(O)cc(OCC=C(C)C)c2)ccc1O | Dose-dependent effect | 63 µM |
| COc1ccc(CCc2cc(O)cc(OCC=C(C)C)c2)cc1O | Dose-dependent effect | 31.6 µM |
| COc1cc(/C=C/c2cc(O)cc(OC)c2CC=C(C)C)ccc1O | Dose-dependent effect | 0.1 µM |
| COC(=O)/C=C/c1ccc(OC/C=C(\C)CO)cc1 | Dose-dependent effect | 70.8 µM |
| COc1cc(CCc2cc(O)cc(OC)c2CC=C(C)C)ccc1O | Dose-dependent effect | 10 µM |
| COC(=O)/C=C/c1ccc(OC/C=C(\C)C=O)cc1 | Dose-dependent effect | 57.5 µM |
| COC(=O)/C=C/c1ccc(OCC=C(C)C)cc1 | Dose-dependent effect | 97.7 µM |
| COc1cc(/C=C/c2cc(O)cc(OCC=C(C)C)c2)ccc1O | Dose-dependent effect | 21 µM |
